Source: ChEMBL document CHEMBL4842350, “Discovery of a Novel Bromodomain and Extra Terminal Domain (BET) Protein Inhibitor, I-BET282E, Suitable for Clinical Progression” (J Med Chem, 2021)

Assays:
[1] = target: Bromodomain-containing protein 4 (Homo sapiens, UniProt O60885, Y390A); experiment: Displacement of Alexa Fluor 647 labelled ligand from recombinant human N-terminal 6His-tagged BRD4-BD1 Y390A mutant (1 to 477 residue) expressed in Escherichia coli incubated for 30 mins by TR-FRET assay
[2] = target: T1, Cytochrome P450 3A4 (Homo sapiens, UniProt P08684); experiment: Inhibition of recombinant human CYP3A4 expressed in Escherichia coli using VR as probe substrate incubated for 15 to 60 mins by fluorometric assay; type: ADME
T1 sequence (P08684 whole entry): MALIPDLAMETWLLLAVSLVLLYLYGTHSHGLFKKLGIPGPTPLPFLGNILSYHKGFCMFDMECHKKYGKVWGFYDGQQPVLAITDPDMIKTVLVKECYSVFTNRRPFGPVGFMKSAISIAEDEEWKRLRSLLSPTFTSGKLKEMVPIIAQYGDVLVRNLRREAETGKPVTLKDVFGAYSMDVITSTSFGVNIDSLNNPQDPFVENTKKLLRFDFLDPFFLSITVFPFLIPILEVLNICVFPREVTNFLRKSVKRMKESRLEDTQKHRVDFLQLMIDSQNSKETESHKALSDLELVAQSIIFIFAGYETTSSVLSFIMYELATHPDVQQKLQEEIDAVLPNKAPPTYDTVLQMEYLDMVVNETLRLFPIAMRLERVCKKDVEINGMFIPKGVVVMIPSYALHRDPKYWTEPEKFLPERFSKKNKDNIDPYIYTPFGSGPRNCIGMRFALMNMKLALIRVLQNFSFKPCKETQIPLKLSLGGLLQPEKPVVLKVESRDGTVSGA
How it was run: (§1)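 Recombinant human CYPs coexpressed with NADPH reductase in E. coli bactosomes (0.1 mg protein/mL); profluorescent substrates ER (1A2), BMC (2C19), MMC (2D6), VividGreen or VividRed (3A4).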

[3] = Unbound fraction in Balb/C mouse blood at 100 to 1000 ng/ml by LC-MS/MS-based rapid equilibrium dialysis method; type: ADME, tissue-based; conditions: dose 100-1000 ng/ml
How it was run: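 Whole blood (male Balb/C mouse, male Wistar Han rat, male Beagle dog; human from one unmedicated donor) spiked to nominal 100 and 1000 ng/mL; 10 min at 37 °C, then rapid equilibrium dialysis against PBS 4 h at 37 °C, 100 rpm. Matrix-matched acetonitrile extraction, LC-MS/MS; mean of n = 6.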

[4] = target: T2, Cytochrome P450 1A2 (Homo sapiens, UniProt P05177); experiment: Inhibition of recombinant human CYP1A2 expressed in Escherichia coli using ER as probe substrate incubated for 15 to 60 mins by fluorometric assay; type: ADME; how it was run: as §1
T2 sequence (P05177 whole entry): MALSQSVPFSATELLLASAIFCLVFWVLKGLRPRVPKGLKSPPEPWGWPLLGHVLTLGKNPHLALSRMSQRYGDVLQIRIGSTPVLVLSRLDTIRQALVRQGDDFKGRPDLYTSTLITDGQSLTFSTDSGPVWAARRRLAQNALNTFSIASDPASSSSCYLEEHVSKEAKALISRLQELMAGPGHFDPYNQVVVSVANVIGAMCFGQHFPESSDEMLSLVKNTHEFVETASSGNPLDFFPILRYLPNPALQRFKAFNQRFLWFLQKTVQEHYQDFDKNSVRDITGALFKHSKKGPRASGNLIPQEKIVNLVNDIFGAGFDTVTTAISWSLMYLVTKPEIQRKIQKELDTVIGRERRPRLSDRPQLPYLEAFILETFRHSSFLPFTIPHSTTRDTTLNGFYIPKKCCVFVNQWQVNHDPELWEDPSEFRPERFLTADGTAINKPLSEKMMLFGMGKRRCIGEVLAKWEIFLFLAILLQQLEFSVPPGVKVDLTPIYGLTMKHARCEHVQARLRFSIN

[5] = target: CREB-binding protein (Homo sapiens) (UniProt Q92793); experiment: Binding affinity to CBP (unknown origin) assessed as change in melting temperature
Chain of CREB-binding protein (Homo sapiens) (Q92793 2-2442 limits assumed): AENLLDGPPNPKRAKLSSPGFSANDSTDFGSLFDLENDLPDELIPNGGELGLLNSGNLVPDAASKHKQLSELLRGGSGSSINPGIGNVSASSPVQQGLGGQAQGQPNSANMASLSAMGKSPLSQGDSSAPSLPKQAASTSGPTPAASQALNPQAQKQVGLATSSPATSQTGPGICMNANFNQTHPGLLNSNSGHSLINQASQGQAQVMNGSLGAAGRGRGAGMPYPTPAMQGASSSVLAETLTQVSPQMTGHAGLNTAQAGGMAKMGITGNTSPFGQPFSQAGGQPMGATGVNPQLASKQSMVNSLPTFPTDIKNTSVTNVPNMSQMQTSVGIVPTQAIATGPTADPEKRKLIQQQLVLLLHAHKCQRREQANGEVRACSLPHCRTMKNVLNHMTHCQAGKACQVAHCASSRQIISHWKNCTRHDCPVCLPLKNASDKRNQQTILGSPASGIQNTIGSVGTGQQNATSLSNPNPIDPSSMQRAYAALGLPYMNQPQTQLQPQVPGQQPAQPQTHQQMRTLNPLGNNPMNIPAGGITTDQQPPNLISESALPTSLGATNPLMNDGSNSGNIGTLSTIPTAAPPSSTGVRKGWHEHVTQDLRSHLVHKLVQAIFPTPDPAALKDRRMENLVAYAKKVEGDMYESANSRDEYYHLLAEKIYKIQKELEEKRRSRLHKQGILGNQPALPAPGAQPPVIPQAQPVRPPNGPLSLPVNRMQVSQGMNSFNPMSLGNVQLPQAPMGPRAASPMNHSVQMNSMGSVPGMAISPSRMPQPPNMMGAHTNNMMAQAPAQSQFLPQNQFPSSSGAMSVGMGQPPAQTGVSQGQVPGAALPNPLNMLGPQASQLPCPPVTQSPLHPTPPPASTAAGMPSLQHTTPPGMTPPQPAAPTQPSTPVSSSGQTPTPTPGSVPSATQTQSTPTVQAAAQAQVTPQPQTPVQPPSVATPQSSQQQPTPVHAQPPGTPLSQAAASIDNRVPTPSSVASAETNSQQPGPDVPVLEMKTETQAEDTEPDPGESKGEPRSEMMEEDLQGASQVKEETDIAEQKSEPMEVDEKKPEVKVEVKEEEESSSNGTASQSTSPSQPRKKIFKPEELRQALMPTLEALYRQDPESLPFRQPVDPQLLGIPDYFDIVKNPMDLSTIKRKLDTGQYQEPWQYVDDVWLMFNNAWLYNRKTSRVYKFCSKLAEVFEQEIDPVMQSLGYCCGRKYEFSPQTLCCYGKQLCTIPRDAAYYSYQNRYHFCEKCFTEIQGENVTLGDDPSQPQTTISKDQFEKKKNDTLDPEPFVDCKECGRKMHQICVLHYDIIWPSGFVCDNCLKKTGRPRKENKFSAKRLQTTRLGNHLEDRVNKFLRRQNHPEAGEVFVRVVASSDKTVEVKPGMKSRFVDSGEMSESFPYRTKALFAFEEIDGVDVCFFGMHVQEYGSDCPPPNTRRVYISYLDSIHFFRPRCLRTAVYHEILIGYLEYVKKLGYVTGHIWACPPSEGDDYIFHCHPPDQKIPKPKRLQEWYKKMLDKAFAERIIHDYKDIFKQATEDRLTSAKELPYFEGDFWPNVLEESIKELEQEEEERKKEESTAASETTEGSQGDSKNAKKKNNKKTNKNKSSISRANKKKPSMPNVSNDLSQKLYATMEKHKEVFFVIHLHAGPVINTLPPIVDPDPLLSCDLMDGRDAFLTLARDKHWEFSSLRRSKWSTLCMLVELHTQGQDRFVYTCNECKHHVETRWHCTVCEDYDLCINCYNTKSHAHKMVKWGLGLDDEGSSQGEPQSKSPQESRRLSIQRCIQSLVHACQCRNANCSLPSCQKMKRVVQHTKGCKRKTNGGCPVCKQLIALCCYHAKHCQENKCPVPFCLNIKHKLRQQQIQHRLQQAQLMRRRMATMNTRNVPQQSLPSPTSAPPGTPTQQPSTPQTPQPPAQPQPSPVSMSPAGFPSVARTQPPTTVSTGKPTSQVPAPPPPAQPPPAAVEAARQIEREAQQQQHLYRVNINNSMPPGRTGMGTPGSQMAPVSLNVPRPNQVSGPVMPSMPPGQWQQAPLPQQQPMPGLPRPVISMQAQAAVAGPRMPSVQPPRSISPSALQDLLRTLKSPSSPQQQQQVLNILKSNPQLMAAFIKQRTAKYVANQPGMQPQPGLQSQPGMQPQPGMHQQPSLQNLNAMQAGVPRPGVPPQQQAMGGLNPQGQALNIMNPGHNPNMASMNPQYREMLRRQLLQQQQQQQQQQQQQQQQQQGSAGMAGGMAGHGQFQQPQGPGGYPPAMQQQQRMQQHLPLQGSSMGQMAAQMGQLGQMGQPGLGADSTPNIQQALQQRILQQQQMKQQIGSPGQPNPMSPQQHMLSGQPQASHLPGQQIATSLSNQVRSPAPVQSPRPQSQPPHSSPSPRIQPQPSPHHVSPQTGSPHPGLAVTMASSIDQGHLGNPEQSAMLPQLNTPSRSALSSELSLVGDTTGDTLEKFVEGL

[6] = Oral bioavailability in Beagle dog at 3 mg/kg measured upto 24 hrs by HPLC-MS/MS analysis; conditions: in vivo
[7] = target: T1, Cytochrome P450 3A4; experiment: Inhibition of recombinant human CYP3A4 expressed in Escherichia coli using VG as probe substrate incubated for 15 to 60 mins by fluorometric assay; type: ADME

## COC[C@@H](C)n1c(C2CCOCC2)nc2cnc3cc(-c4c(C)noc4C)c(OC)cc3c21
[1]
  IC50: 0.0398 µM
[2]
  IC50: > 50 µM
[3]
  fraction unbound: 0.1
[4]
  IC50: > 50 µM
[5]
  ΔTm: 3.4 °C
[6]
  F: 31%
[7]
  IC50: 25.1 µM
